From PubChem BioAssay
HUVEC prolif 384 = inhibitors of human endothelial cell proliferation | HUVEC proliferation, CellTiter-Glo luminescence, 72 h; active compounds read low | viability, % at 10 µM (by protocol) | hit rate 1.1% among 86,000 | AID 648;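 active means viability at or below 30%; inactive means viability above 30%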
Jurkat tox 60K = cytotoxic compounds reducing Jurkat cell viability; hit rate 1.2% among 56,000; inhibition, % at 4 µM; Jurkat E6.1 viability, ATP luminescence, 48 h; AID 463;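 active means inhibition above the mean inhibition of all tested compounds plus 3 SD, cut at about 28% in these data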
Ecoli WT expand = E. coli BW25113 growth inhibition, expanded screen; OD600 absorbance; growth inhibition, % at 100 µM; hit rate 0.15% among 98,000;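 active means growth inhibition above about 50% at one test dose, limit read from the data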;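 further: growth measured after 20 h incubation at 37 °C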
H69AR inhibit = blocks growth of human H69AR lung tumor cells | H69AR lung tumor viability, ATP luminescence, 72 h; active compounds read low | viability, % at 10 µM | hit rate 6% among 85,000 | AID 598;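 active means viability at or below 40%; inactive means viability above 40%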;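 further: multidrug resistant small cell line overexpressing MRP-1 efflux transporter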
Ecoli tolC = growth inhibitors of E. coli BW25113 tolC mutant. hit rate 2.2% among 65,000. AID 573. OD615. growth inhibition, % at 10 µM (by protocol);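 active means growth inhibition at or above a cutoff equal to the mean over every tested compound plus 3 SD, cut at about 60% in these data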;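 further: growth measured after 20 h incubation at 37 °C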
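Test system: tolC-deleted E. coli BW25113 | Medium: LB with kanamycin 50 µg/mL | Compound dosing: Single concentration, 10 µM final per compound | Schedule: 37 °C, 20 h exposure | Measured by: OD at 615 nm | Evaluation: Percent growth inhibition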
Lung fibro prol = blocks proliferation of human lung fibroblasts | LL 47 human lung fibroblast viability, ATP luminescence; active compounds read low | viability, % at 10 µM | hit rate 1.1% among 85,000;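 active means viability at or below 50% in the single dose screen; inactive means viability above 50%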;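 further: compound exposure lasted 72 h before the ATP readout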
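test system = LL 47 human lung fibroblasts | amount = 1,150 fibroblasts seeded per well | medium = 15% FBS in IMEM | times = overnight cell rest, 72 h compound treatment at 37 °C | measured by = CellTiter-Glo luminescence measuring cellular ATP | read-out = viability percentage against median untreated-cell control | benchmarks = cell-only wells, no compound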
Hits are given with their value; n = inactive; x = no result shown. The list is not random: actives were taken first. Their share in the collection is about 6.4%.

SMILES | HUVEC prolif 384 | Jurkat tox 60K | Ecoli WT expand | H69AR inhibit | Ecoli tolC | Lung fibro prol
CC(C)COc1ccc(-c2nnc(-c3ccco3)o2)cc1 | n | n | n | n | 61 | n
O=C(NCC1CCCO1)c1c(O)c2cccc3c2n(c1=O)CCC3 (stereo not drawn) | x | n | n | x | n | x
CNc1ccc(Br)cc(C(=O)/C=C/c2ccc3c(c2)OCO3)c1=O | x | x | n | x | x | x
O=C(COc1ncnc2sccc12)N1CCc2ccccc2C1 | n | n | n | n | n | n
CCOC(=O)c1c(NC(=O)CSc2nc3c(c(=O)n(C)c(=O)n3C)n2CC)sc(C)c1C | n | n | x | 4.0 | n | n
Cc1cc(C)cc(COn2ccnc2)c1 | n | x | n | n | x | n
CC(NC(=O)Cc1cccs1)C(c1cccs1)N1CCOCC1 (stereo not drawn) | n | n | x | n | n | n
COc1ccc2nc(NC(=O)c3cc(C)oc3C)sc2c1 | n | x | x | n | x | n
COc1ccc2c(c1)c(=O)cc(C)n2CC(=O)NCc1ccco1 | n | n | n | n | n | n
Cc1c(C(=O)Nc2ccc3oc(-c4cccnc4)nc3c2)oc2ccccc12 | n | n | n | 3.4 | n | 14.7
CC1=C2C(CCS2(=O)=O)CC2(C1)C(=O)OC(C)(C)OC2=O (stereo not drawn) | n | n | n | n | n | n
CCOc1ccc(/C=C/C2=Cc3c(sc(NC(=O)CSc4n[nH]c(N)n4)c3C#N)C(C)(C)C2)cc1 | 3.6 | x | n | 1.8 | x | 48
O=C1CC(Sc2ncccn2)C(=O)N1c1ccccc1 (stereo not drawn) | n | x | n | n | x | n
Cc1ccc(C(C(=O)NC2CCCC2)N(C(=O)CNC(=O)c2cccs2)c2cccnc2)o1 (stereo not drawn) | n | x | x | n | x | n
Nc1nc(Nc2ccc(Cl)cc2)nc2ccccc12 | n | x | 93 | 21 | x | n
CCOc1ccccc1N1CCN(C(=O)Nc2ccc(F)c(Cl)c2)CC1 | n | n | n | n | 96 | n
N#CC1=C2SCN(Cc3ccco3)CN2C(=O)CC1c1ccccc1F (stereo not drawn) | n | x | n | 40 | x | n
COc1ccc(CCN2C(=O)C3C4CC(C5C(C(=O)N/N=C\c6ccc(Cl)cc6)=NOC45)C3C2=O)cc1OC (stereo not drawn) | n | x | n | n | x | n
Cc1ccc(C(C(=O)NC2CCCCC2)N2CCN(C(=O)c3ccco3)CC2)cc1 (stereo not drawn) | n | x | n | n | x | n
COc1ccc(Cl)cc1NC(=O)C1CSC(c2ccncc2)=N1 (stereo not drawn) | n | n | x | 30.4 | n | n
CCOC(=O)c1cc2c(ccn2-c2ccc(F)cc2)n1CC(=O)N1CCN(C(=O)c2ccco2)CC1 | n | n | n | 22 | n | 49
CCCc1[nH]nc2c1C(c1cn[nH]c1-c1ccc(F)cc1)C(C#N)=C(N)O2 (stereo not drawn) | n | n | x | 32 | n | n
Cc1cc(NC(=O)c2ccc3nc(-c4ccccc4)c(-c4ccccc4)nc3c2)no1 | n | n | n | 16 | n | 18
CCC(=O)N1c2ccc(S(=O)(=O)CCC(=O)NC3CCCC3)cc2CC1C (stereo not drawn) | n | n | n | n | n | n
CC(C)CC(NC(=O)C1CCC(C)CC1)C(=O)Nc1ccc2c(c1)OCCO2 (stereo not drawn) | n | x | n | n | x | n
SMILES | HUVEC prolif 384 | Jurkat tox 60K | Ecoli WT expand | H69AR inhibit | Ecoli tolC | Lung fibro prol
COc1cc2c(C(=O)N3CCN(c4cccc(Cl)c4)CC3)cn(C)c(=O)c2cc1OC | x | x | n | x | x | x
CCOc1cc(C(=S)N2CCCCC2)ccc1OCC(=O)NCc1ccccc1 | n | x | n | 23 | x | n
Cc1nn(CCC#N)c(NC(=O)c2ccc(Cl)cc2Cl)c1P(=O)(Nc1ccc([N+](=O)[O-])cc1)N1CCOCC1 (stereo not drawn) | n | x | n | n | x | n
O=C(OCc1ccccc1)C1CCCN1C(=O)c1ccccc1[N+](=O)[O-] (stereo not drawn) | x | x | n | x | x | x
CCCCC(CC)CNC(=O)c1[nH]c(C)c(C(C)=O)c1C (stereo not drawn) | n | n | n | n | 62.1 | n
Cc1cc(=O)c2cc(Cl)ccc2[nH]1 | n | n | n | n | n | n
O=C(c1ccco1)n1nc(-c2ccccc2)nc1NCc1ccco1 | n | n | n | n | n | n
CC1(C)Cc2c(C#N)c(SCCOc3ccccc3)nc(N3CCOCC3)c2CO1 | n | x | n | 32 | n | n
CC1(C)CC(=O)C(C=Nc2ccc(Cl)cn2)=C(O)C1 | n | x | n | n | n | n
CC1(C)CC(=O)C2=C(C1)N(Cc1ccccc1)C(=O)C2(NC(=O)C(C)(C)C)C(F)(F)F (stereo not drawn) | n | x | n | n | x | n
